Source: ChEMBL document CHEMBL1125313, “Analogs of Ac-CCK-7 incorporating dipeptide mimics in place of Met28-Gly29” (J Med Chem, 1992)
Starred links: 1 amine or outer side, 2 acyl side, 3 side chain; linkers in the order of their positions; H or OH if unused. Non-standard residues stand in square brackets, D forms with d. Residues, ends and D or L forms follow the SMILES beside them. Phe(4-SO3H) = N[C@@H](Cc1ccc(S(=O)(=O)O)cc1)C(=O)O; X3 = O=C(C[C@@H]1CCCC[C@@H]1N[*:1])[*:2]; X5 = O=C(C[C@H]1CCCC[C@@H]1N[*:1])[*:2]; X1 = Cc1c(N[*:1])cccc1C(=O)[*:2]; X4 = Cc1ccc(N[*:1])cc1C(=O)[*:2]; 3Abz = Nc1cccc(C(=O)O)c1; 4Abz = Nc1ccc(C(=O)O)cc1; CO = O=C([*:1])[*:2]; Ahx = NCCCCCC(=O)O; Ava = NCCCCC(=O)O; GABA = NCCCC(=O)O; βAla = NCCC(=O)O

Assays:
Rattus norvegicus [1] = experiment: Compound was evaluated for its ability to suppress food intake in one of two meal-fed rats after intraperitoneal administration of 32 ug/kg; assay type: functional
Outline: (§1)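 Male Sprague-Dawley rats fed in one of two meal models, peptide ip. In "1-2-1" model, rats trained 4 days to eat ground chow 9–10 a.m. and 12–1 p.m., dosed 15 min before first meal, groups of 5–6. Or rats fasted 17 h overnight, given vehicle (100% DMSO) or peptide ip, 0.33 mL/kg, food weighed after 1 h, groups of 5–7. First-hour intake as % of control. ED50 from log-probit analysis; t-test versus controls.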

[2] = biological target: T1, Cholecystokinin receptor type A (Rattus norvegicus, UniProt P30551); experiment: The compound was tested in vitro for inhibition of specific [3H]propionyl-CCK-8 binding to cholecystokinin type A receptor in rat pancreatic membranes; assay type: cell membranes, Membrane
T1 sequence (P30551 whole entry): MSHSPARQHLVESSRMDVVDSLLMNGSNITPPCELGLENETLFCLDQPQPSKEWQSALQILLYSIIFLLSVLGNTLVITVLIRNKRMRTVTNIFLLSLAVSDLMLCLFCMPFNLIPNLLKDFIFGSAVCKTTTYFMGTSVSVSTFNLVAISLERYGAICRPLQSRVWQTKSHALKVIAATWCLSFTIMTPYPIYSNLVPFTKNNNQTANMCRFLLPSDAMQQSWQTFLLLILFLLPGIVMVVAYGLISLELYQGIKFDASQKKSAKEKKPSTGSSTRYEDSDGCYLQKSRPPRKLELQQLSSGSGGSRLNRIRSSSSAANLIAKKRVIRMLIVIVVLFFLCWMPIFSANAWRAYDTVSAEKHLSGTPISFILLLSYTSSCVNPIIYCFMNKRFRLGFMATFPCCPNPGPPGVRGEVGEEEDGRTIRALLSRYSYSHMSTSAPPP
Outline: (§2)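 Fresh pancreas from fasted rats homogenized at 0 °C in 10 mM HEPES, 130 mM NaCl, 5 mM MgCl2, pH 7.4. Pellet (48000g) resuspended in same buffer plus PMSF and bacitracin, ~0.100 mg protein per 1 mL. Incubated 30 min at 25 °C with 0.15 nM (final) [propionyl-3H]CCK-8. Filtered on GF/B and counted. Nonspecific binding with 1 μM CCK-8. IC50 by log-probit; actives confirmed in duplicate.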

[3] = biological target: T2, Gastrin/cholecystokinin type B receptor (Bos taurus, UniProt P79266); experiment: Inhibition of [3H]propionyl-CCK-8 binding to Cholecystokinin type B receptor in bovine striatum; assay type: tissue-based
T2 sequence (P79266 whole entry): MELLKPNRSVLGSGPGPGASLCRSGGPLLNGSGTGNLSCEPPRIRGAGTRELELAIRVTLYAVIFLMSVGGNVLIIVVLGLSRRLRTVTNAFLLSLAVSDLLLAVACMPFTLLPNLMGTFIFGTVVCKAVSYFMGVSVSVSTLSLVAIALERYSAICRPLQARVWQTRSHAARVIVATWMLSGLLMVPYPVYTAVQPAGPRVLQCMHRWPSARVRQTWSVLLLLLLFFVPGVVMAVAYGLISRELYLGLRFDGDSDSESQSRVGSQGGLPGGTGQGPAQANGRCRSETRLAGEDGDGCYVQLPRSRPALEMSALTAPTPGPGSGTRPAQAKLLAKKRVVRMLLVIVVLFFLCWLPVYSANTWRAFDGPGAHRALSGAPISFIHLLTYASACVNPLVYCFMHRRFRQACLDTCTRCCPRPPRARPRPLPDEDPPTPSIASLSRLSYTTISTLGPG
Outline: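 Frozen bovine striatum homogenized at 0 °C in 10 mM HEPES, 130 mM NaCl, 5 mM MgCl2, pH 7.4. Pellet (48000g) resuspended in same buffer plus PMSF and bacitracin, ~0.26 mg protein per 2 mL. Incubated 30 min at 25 °C with 0.15 nM (final) [propionyl-3H]CCK-8. GF/B filtration, scintillation counting. Nonspecific binding with 1 μM CCK-8. IC50 by log-probit; actives confirmed in duplicate.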

[4] = Dose which caused 50% inhibition of the control intake was determined by log-probit analysis after intraperitoneal administration (CCK-8 receptor); settings: Rattus norvegicus
Rattus norvegicus [5] = experiment: Compound was evaluated for its ability to suppress food intake in one of two meal-fed rats after intraperitoneal administration of 3 ug/kg; assay type: functional; outline: as §1
Rattus norvegicus [6] = experiment: Compound was evaluated for its ability to suppress food intake in one of two meal-fed rats after intraperitoneal administration of 10 ug/kg; assay type: functional; outline: as §1
Rattus norvegicus [7] = experiment: Compound was evaluated for its ability to suppress food intake in one of two meal-fed rats after intraperitoneal administration of 320 ug/kg; assay type: functional; outline: as §1
[8] = biological target: T1, Cholecystokinin receptor type A; experiment: The compound was tested in vitro for inhibition of specific [3H]propionyl-CCK-8 binding to Cholecystokinin type A receptor in rat pancreatic membranes; assay type: cell membranes, Membrane; outline: as §2
Rattus norvegicus [9] = experiment: Dose which caused 50% inhibition of the control intake was determined by log-probit analysis after intraperitoneal administration; assay type: functional; settings: ip; outline: as §1
Rattus norvegicus [10] = experiment: Compound was evaluated for its ability to suppress food intake in one of two meal-fed rats after intraperitoneal administration of 1240 ug/kg; assay type: functional; outline: as §1
Rattus norvegicus [11] = experiment: Compound was evaluated for its ability to suppress food intake in one of two meal-fed rats after intraperitoneal administration of 0.3 ug/kg; assay type: functional; outline: as §1
Rattus norvegicus [12] = experiment: Compound was evaluated for its ability to suppress food intake in one of two meal-fed rats after intraperitoneal administration of 20 ug/kg; assay type: functional; outline: as §1
Rattus norvegicus [13] = experiment: Compound was evaluated for its ability to suppress food intake in one of two meal-fed rats after intraperitoneal administration of […]; assay type: functional
Rattus norvegicus [14] = experiment: Compound was evaluated for its ability to suppress food intake in one of two meal-fed rats after intraperitoneal administration of 14 ug/kg; assay type: functional; outline: as §1

IC50 [2] | IC50 [3] | IC50 [8] | Structure (SMILES) | Control (Rattus norvegicus [1]) | Control (Rattus norvegicus [5]) | Control (Rattus norvegicus [7]) | ED50 (Rattus norvegicus [9]) | further results
1200 nM | 1300 nM | – | CSCC[C@H](NC(=O)[C@H](Cc1c[nH]c2ccccc12)NC(=O)CNC(=O)[C@H](Cc1ccc(S(=O)(=O)O)cc1)NC(=O)O)C(=O)N[C@@H](CC(=O)O)C(=O)N[C@@H](Cc1ccccc1)C(N)=O ({CO}-[Phe(4-SO3H)]GWMDF-NH2) | 69% | – | – | – | –
0.6 nM | 4.4 nM | – | CSCC[C@H](NC(=O)[C@H](Cc1ccc(S(=O)(=O)O)cc1)NC(=O)O)C(=O)NCC(=O)N[C@@H](Cc1c[nH]c2ccccc12)C(=O)N[C@@H](CCSC)C(=O)N[C@@H](CC(=O)O)C(=O)N[C@@H](Cc1ccccc1)C(N)=O ({CO}-[Phe(4-SO3H)]MGWMDF-NH2) | 6% | 81% | – | – | ED50 [4]: 7 µmol/kg; Control (Rattus norvegicus [6]): 36%
– | 0.48 nM | 2.1 nM | CSCC[C@H](NC(=O)[C@H](Cc1c[nH]c2ccccc12)NC(=O)c1cccc(NC(=O)[C@H](Cc2ccc(S(=O)(=O)O)cc2)NC(=O)O)c1)C(=O)N[C@@H](CC(=O)O)C(=O)N[C@@H](Cc1ccccc1)C(N)=O ({CO}-[Phe(4-SO3H)][3Abz]WMDF-NH2) | 14% | 52% | 4% | 3 µmol/kg | –
– | 0.085 nM | 1600 nM | CSCC[C@H](NC(=O)[C@H](Cc1c[nH]c2ccccc12)NC(=O)c1ccc(NC(=O)[C@H](Cc2ccc(S(=O)(=O)O)cc2)NC(=O)O)cc1)C(=O)N[C@@H](CC(=O)O)C(=O)N[C@@H](Cc1ccccc1)C(N)=O ({CO}-[Phe(4-SO3H)][4Abz]WMDF-NH2) | – | – | – | > 1240 µmol/kg | Control (Rattus norvegicus [10]): 75%
360 nM | 13 nM | – | CSCC[C@H](NC(=O)[C@H](Cc1c[nH]c2ccccc12)NC(=O)CCCCCNC(=O)[C@H](Cc1ccc(S(=O)(=O)O)cc1)NC(=O)O)C(=O)N[C@@H](CC(=O)O)C(=O)N[C@@H](Cc1ccccc1)C(N)=O ({CO}-[Phe(4-SO3H)][Ahx]WMDF-NH2) | – | – | 80% | – | –
22 nM | 9 nM | – | CSCC[C@H](NC(=O)[C@H](Cc1c[nH]c2ccccc12)NC(=O)CCCCNC(=O)[C@H](Cc1ccc(S(=O)(=O)O)cc1)NC(=O)O)C(=O)N[C@@H](CC(=O)O)C(=O)N[C@@H](Cc1ccccc1)C(N)=O ({CO}-[Phe(4-SO3H)][Ava]WMDF-NH2) | 54% | 102% | 9% | – | –
4.9 nM | 1.8 nM | – | CSCC[C@H](NC(=O)[C@H](Cc1c[nH]c2ccccc12)NC(=O)CCCNC(=O)[C@H](Cc1ccc(S(=O)(=O)O)cc1)NC(=O)O)C(=O)N[C@@H](CC(=O)O)C(=O)N[C@@H](Cc1ccccc1)C(N)=O ({CO}-[Phe(4-SO3H)][GABA]WMDF-NH2) | 11% | 69% | 1% | – | Control (Rattus norvegicus [11]): 104%; ED50 [4]: 4.7 µmol/kg; Control (Rattus norvegicus [12]): 6%
– | 0.91 nM | 2.7 nM | CSCC[C@H](NC(=O)[C@H](Cc1c[nH]c2ccccc12)NC(=O)c1cccc(NC(=O)[C@H](Cc2ccc(S(=O)(=O)O)cc2)NC(=O)O)c1C)C(=O)N[C@@H](CC(=O)O)C(=O)N[C@@H](Cc1ccccc1)C(N)=O ({CO}-[Phe(4-SO3H)][X1]WMDF-NH2) | 44% | – | 5.9% | 24 µmol/kg | Control (Rattus norvegicus [13]): 104%; Control (Rattus norvegicus [14]): 58%
– | 3.4 nM | 161 nM | CSCC[C@H](NC(=O)[C@H](Cc1c[nH]c2ccccc12)NC(=O)C[C@@H]1CCCC[C@@H]1NC(=O)[C@H](Cc1ccc(S(=O)(=O)O)cc1)NC(=O)O)C(=O)N[C@@H](CC(=O)O)C(=O)N[C@@H](Cc1ccccc1)C(N)=O ({CO}-[Phe(4-SO3H)][X3]WMDF-NH2) | – | – | 80% | > 320 µmol/kg | –
– | 5 nM | 73 nM | CSCC[C@H](NC(=O)[C@H](Cc1c[nH]c2ccccc12)NC(=O)c1cc(NC(=O)[C@H](Cc2ccc(S(=O)(=O)O)cc2)NC(=O)O)ccc1C)C(=O)N[C@@H](CC(=O)O)C(=O)N[C@@H](Cc1ccccc1)C(N)=O ({CO}-[Phe(4-SO3H)][X4]WMDF-NH2) | – | – | 95% | > 320 µmol/kg | –
– | – | 165 nM | CSCC[C@H](NC(=O)[C@H](Cc1c[nH]c2ccccc12)NC(=O)C[C@H]1CCCC[C@@H]1NC(=O)[C@H](Cc1ccc(S(=O)(=O)O)cc1)NC(=O)O)C(=O)N[C@@H](CC(=O)O)C(=O)N[C@@H](Cc1ccccc1)C(N)=O ({CO}-[Phe(4-SO3H)][X5]WMDF-NH2) | – | – | 90% | > 320 µmol/kg | –
10000 nM | 3600 nM | – | CSCC[C@H](NC(=O)[C@H](Cc1c[nH]c2ccccc12)NC(=O)CCNC(=O)[C@H](Cc1ccc(S(=O)(=O)O)cc1)NC(=O)O)C(=O)N[C@@H](CC(=O)O)C(=O)N[C@@H](Cc1ccccc1)C(N)=O ({CO}-[Phe(4-SO3H)][βAla]WMDF-NH2) | 108% | – | – | – | –
